From ChEMBL document CHEMBL1156315, “Discovery of a novel sulfonamide-pyrazolopiperidine series as potent and efficacious gamma-secretase inhibitors” (Bioorg Med Chem Lett, 2010)
pIC50: −log10 of the molar value.

How the values were obtained:
Gamma-secretase [1] = assay: Inhibition of gamma-secretase-mediated notch cleavage in human IMR-32 cells after 2 hrs by ELISA; assay type: cell-based
Gamma-secretase [2] = assay: Inhibition of gamma-secretase-mediated APP cleavage in human IMR-32 cells assessed as amyloid beta40 level after 2 hrs by ELISA; assay type: cell-based
[3] = (§1) Metabolic stability in human liver microsomes assessed as compound remaining after 30 mins in presence of 1 mM UDPGA, 100 mM MgCl2 and 25 ug/ml alamethacin; assay type: ADME, Microsome; conditions: liver microsomes, read-out: Stability
Procedure, shortened: (§2)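 Glucuronidation conditions: liver microsomes (0.5 mg protein) in phosphate buffer with 1 mM UDPGA, 100 mM MgCl₂ and alamethacin, 30 min at 37 °C; the percentage of compound remaining is reported.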

[4] = biological target: Gamma-secretase (Homo sapiens) (UniProt Q96BI3+Q9NZ42+Q8WW43+P49768+Q92542+P49810); assay: Inhibition of gamma-secretase-mediated APP cleavage in human SNC cells by ELISA; assay type: cell-based
Gamma-secretase [5] = assay: Inhibition of gamma-secretase-mediated notch cleavage in human SNC cells by ELISA; assay type: cell-based
[6] = (§3) Metabolic stability in human liver microsomes assessed as compound remaining after 30 mins in presence of 1 mM NADPH; assay type: ADME, Microsome; conditions: liver microsomes, read-out: Stability
Procedure, shortened: (§4)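 Liver microsomes (0.5 mg protein) in phosphate buffer with 1 mM NADPH, incubated 30 min at 37 °C; read-out is the percentage of parent compound remaining.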

Liver microsomes [7] = assay: as §1; assay type: ADME, Microsome; conditions: microsomes, 0.5 h; procedure, shortened: as §2
Liver microsomes [8] = assay: as §3; assay type: ADME, Microsome; conditions: microsomes, 0.5 h; procedure, shortened: as §4
[9] = Ratio of drug level in FVB mouse brain to plasma; assay type: ADME, cell-free
Procedure, shortened: (§5)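 Wild-type FVB mice received a single 5 mg/kg oral dose. Brain Aβ40 reduction and the brain/plasma compound ratio were determined 3 h post-dose.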

Mus musculus = assay: Neuroprotective activity in FVB mouse brain assessed as reduction in amyloid beta 40 level at 5 mg/kg, po after 3 hrs; assay type: functional; design: scale not given: the % may be the effect or the level left; procedure, shortened: as §5

Compound | pIC50 (Gamma-secretase [1]) | pIC50 (Gamma-secretase [2]) | remaining at 0.5 h [3] [%] | ED50 [4] [nM] | pIC50 (Gamma-secretase [5]) | remaining at 0.5 h [6] [%] | Stability (Liver microsomes [7]) [%] | Stability (Liver microsomes [8]) [%] | Kp [9] | Activity (Mus musculus) [%]
O=S(=O)(c1ccc(Cl)cc1)N1Cc2cn[nH]c2CC1c1ccc(F)cc1 (racemic) | 6.32 | 8.27 | – | – | 5.27 | 6 | – | – | – | –
CN(C)C(=O)OCC1c2c[nH]nc2CCN1S(=O)(=O)c1ccc(Cl)cc1 (racemic) | 5.08 | 6.46 | 59 | 5320 | < 4.40 | 15 | – | – | – | –
CCOC(=O)C1c2c[nH]nc2CCN1S(=O)(=O)c1ccc(Cl)cc1 (stereo not drawn) | 6.69 | 7.99 | 1 | 137 | 4.99 | 1 | – | – | – | –
CC[C@H]1Cc2n[nH]cc2[C@@H](c2ccc(Cl)cc2)N1S(=O)(=O)c1ccc(Cl)cc1 (racemic) | 7.12 | 8.43 | 31 | 16.7 | 5.80 | 10 | – | – | – | –
CCC1CCCCN1S(=O)(=O)c1ccc(Cl)cc1 (racemic) | – | 5.70 | – | – | – | – | – | – | – | –
CCCC1CCCCN1S(=O)(=O)c1ccc(Cl)cc1 (racemic) | – | 5.77 | – | – | – | – | – | – | – | –
O=S(=O)(c1ccc(Cl)cc1)N1CCc2n[nH]cc2C1CO (stereo not drawn) | 5.06 | 6.25 | – | 3130 | < 4.40 | 84 | – | – | – | –
O=S(=O)(c1ccc(Cl)cc1)N1Cc2c[nH]nc2CC1Cc1ccccc1 (racemic) | 5.81 | 7.09 | – | 340 | 4.78 | 3 | – | – | – | –
CC[C@H]1Cc2n[nH]cc2[C@@H](CC)N1S(=O)(=O)c1ccc(Cl)cc1.Cl | – | 7.20 | – | – | 5.16 | – | 1 | 0 | – | –
CC[C@H]1Cc2n[nH]cc2[C@@H](CC)N1S(=O)(=O)c1ccc(Cl)cc1 [ENT A] | 8.24 | 9.46 | – | – | 7.15 | – | 1 | – | 0.8 | 25
O=S(=O)(c1ccc(Cl)cc1)N1Cc2c[nH]nc2CC1c1ccc(F)cc1 (racemic) | – | – | – | 28 | – | – | – | – | – | –
O=S(=O)(c1ccc(Cl)cc1)N1Cc2c[nH]nc2CC1c1nccs1 (racemic) | 5.24 | 6.61 | 8 | 1270 | 4.47 | 54 | – | – | – | –
C[C@@H]1CCC[C@H](C)N1S(=O)(=O)c1ccc(Cl)cc1 | – | 6.00 | – | – | – | – | – | – | – | –
O=S(=O)(c1ccc(Cl)cc1)N1CCc2[nH]ncc2C1c1cncnc1 (stereo not drawn) | 6.92 | 7.92 | 85 | – | 5.64 | 50 | – | – | – | –
CC[C@H]1Cc2n[nH]cc2[C@@H](CC)N1S(=O)(=O)c1ccc(Cl)cc1 (racemic) | – | – | – | 1.27 | – | – | – | – | – | –

More lines, main results first:

pIC50 (Gamma-secretase [1]) | pIC50 (Gamma-secretase [2]) | remaining at 0.5 h [3] [%] | ED50 [4] [nM] | pIC50 (Gamma-secretase [5]) | remaining at 0.5 h [6] [%] | Stability (Liver microsomes [7]) [%] | Stability (Liver microsomes [8]) [%] | Kp [9] | Compound | Activity (Mus musculus) [%]
6.11 | 8.01 | 0 | 60.1 | 4.85 | 3 | – | – | – | O=S(=O)(c1ccc(Cl)cc1)N1Cc2c[nH]nc2CC1c1cc(F)cc(F)c1 (racemic) | –
7.06 | 7.79 | – | 86 | 5.17 | 5 | – | – | – | CC(C)C1Cc2n[nH]cc2CN1S(=O)(=O)c1ccc(Cl)cc1 (racemic) | –
6.51 | 8.47 | 33 | – | 5.59 | 12 | – | – | – | O=S(=O)(c1ccc(Cl)cc1)N1Cc2cn[nH]c2CC1c1ccc(Cl)cc1 (racemic) | –
6.07 | 7.54 | – | 139 | 5.19 | 57 | – | – | – | O=S(=O)(c1ccc(Cl)cc1)N1CCc2n[nH]cc2C1c1nccs1 (racemic) | –
– | – | – | 47.1 | – | – | – | – | – | O=S(=O)(c1ccc(Cl)cc1)N1CCc2n[nH]cc2C1c1cncnc1 (stereo not drawn) | –
6.90 | 7.65 | 25 | 182 | 4.81 | 4 | – | – | – | CC[C@@H]1c2c[nH]nc2C[C@H](c2ccc(Cl)cc2)N1S(=O)(=O)c1ccc(Cl)cc1 (racemic) | –
7.82 | 9.00 | – | 19 | 6.13 | 18 | – | – | – | CC[C@H]1Cc2n[nH]cc2CN1S(=O)(=O)c1ccc(Cl)cc1 (racemic) | –
– | – | – | 17.5 | – | – | – | – | – | O=S(=O)(c1ccc(Cl)cc1)N1Cc2c[nH]nc2CC1c1ccc(Cl)cc1 (racemic) | –
– | 5.08 | – | – | – | – | – | – | – | CC1CCCCN1S(=O)(=O)c1ccc(Cl)cc1 (racemic) | –
4.98 | 6.27 | 70 | 400 | < 4.40 | 67 | – | – | – | O=S(=O)(c1ccc(Cl)cc1)N1Cc2c[nH]nc2CC1c1cncnc1 (stereo not drawn) | –
6.18 | 8.08 | 0 | – | 4.94 | 14 | – | – | – | O=S(=O)(c1ccc(Cl)cc1)N1Cc2cn[nH]c2CC1c1cccc(F)c1 (racemic) | –
– | 6.12 | – | – | – | – | – | – | – | O=S(=O)(c1ccc(Cl)cc1)N1CCCCC1c1ccccc1 (racemic) | –
6.22 | 8.11 | 8 | 55.3 | 5.19 | 5 | – | – | – | O=S(=O)(c1ccc(Cl)cc1)N1Cc2c[nH]nc2CC1c1ccccc1 (stereo not drawn) | –
8.30 | 9.32 | 2 | – | 6.91 | – | – | 1 | – | CC[C@H]1Cc2n[nH]cc2[C@@H](CC)N1S(=O)(=O)c1ccc(Cl)cc1 (racemic) [ENT A] | –
– | < 4.52 | – | – | – | – | – | – | – | O=S(=O)(c1ccc(Cl)cc1)N1CCCCC1 | –
– | – | – | 47.1 | – | – | – | – | – | O=S(=O)(c1ccc(Cl)cc1)N1Cc2c[nH]nc2CC1c1cccc(F)c1 (racemic) | –
5.23 | 6.37 | – | 1420 | < 4.40 | 8 | – | – | – | CCOC(=O)C1Cc2n[nH]cc2CN1S(=O)(=O)c1ccc(Cl)cc1 (stereo not drawn) | –
